The record followed here is ChEMBL document CHEMBL1137506, “Novel orally active, dibenzazepinone-based gamma-secretase inhibitors” (Bioorg Med Chem Lett, 2007).

Each structure is given as a SMILES string.

The target of data set [1] is Gamma-secretase. Nature of the data set: Inhibition of human gamma secretase in HEK293 cells by reporter gene assay. In kind it is cell-based. The method in brief: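 Cellular reporter assay in HEK293 cells. The γ-secretase substrate is a Notch 1 construct fused to a Gal4/VP16 transcription factor, which drives a firefly luciferase reporter gene. IC50 is taken from inhibition of the luciferase signal.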

The target in data set [2] is Gamma-secretase. Nature of the data set: Inhibition of human gamma secretase assessed as amyloid-beta40 peptide production […] by ELISA. Type of data set: cell-based. The conditions noted are these: hek293. The method in brief:
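Cell-free assay. Membrane fractions from HEK293 cells carrying γ-secretase activity are incubated with a recombinant APP C-terminal fragment as substrate. The Aβ40 peptide produced is quantified by ELISA, and IC50 is derived from it.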
(In an ELISA, binding on a coated surface is turned into a signal by an enzyme label.)

Data set [3] in a line: Maximal achievable bioavailability in rat liver microsomes. Type of data set: ADME, Microsome. The conditions noted are these: read-out: Max Achievable Bioavailability. Background: Liver microsomes are a subcellular fraction often used to study metabolism.
Data set [4] in a line: Oral bioavailability in mouse at 7.8 mg/kg, po. Type of data set: ADME, organism-based. The conditions noted are these: in vivo. The method in brief:
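Oral bioavailability (F) in mice after a 7.8 mg/kg oral dose.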

For another data set, the system named is Mus musculus. Nature of the data set: Increase of CTF-APP ratio in po dosed transgenic mouse AD model after 2 days. In kind it is functional.
The nature of data set [5]: Ratio of drug level in brain to plasma in mouse. In kind it is ADME.
Data set [6] is described as follows: Clearance in mouse. Type of data set: ADME, organism-based. The note with it: in vivo.
Data set [7] in a line: Maximal achievable bioavailability in human liver microsomes. The note with it: read-out: Max Achievable Bioavailability. In kind it is ADME, Microsome. In outline:
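Maximal achievable bioavailability is estimated from compound incubations with liver microsomes of the stated species.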

Data set [8] in a line: Solubility of compound. Type of data set: physicochemical.

One may read the IC50 as the midpoint of a concentration-inhibition curve. Regarding `CCOCCNC(=O)C(C)C(=O)NC1C(=O)N(C)c2ccccc2-c2ccccc21` (centres undefined), the 50% inhibitory concentration (IC50) on Gamma-secretase [1] is 3300 nM; at Gamma-secretase [2], 3000 nM.

Broadly, the bioavailability is dose-corrected exposure relative to a reference, in per cent. As a reminder, the Kp is the ratio of the level in a tissue or fluid to that in plasma or blood. Broadly, the clearance is a measure of how efficiently the substance is removed, as volume per time. A lower clearance goes with a low capacity for elimination. Usually Solubility stands for the concentration that dissolves in the medium under given conditions. Lower therefore signals little dissolved substance. In the case of `CC(C(=O)NCC(F)(F)C(F)(F)F)C(=O)N[C@@H]1C(=O)N(C)c2ccccc2-c2ccccc21` (mixture of isomers), the Fh in [3] came out at 38%; in data set [7], 55%. The concentration for half-maximal inhibition (IC50) turned out to be 1.7 nM against Gamma-secretase [1] and 3 nM on Gamma-secretase [2]. This compound also gave a bioavailability in [4] of 21%. Further, the MED in the data set with Mus musculus is 3 mg/kg. In addition, in data set [5], the concentration ratio (Kp) worked out at 0.5. The compound also displayed a clearance in data set [6] of 53 mL/min/kg. Besides, the Solubility in data set [8] amounted to 28 mg/mL.

For the compound `C[C@H](NC(=O)[C@@H](O)c1cc(F)cc(F)c1)C(=O)N[C@@H]1C(=O)N(C)c2ccccc2-c2ccccc21`, the MED in the data set on Mus musculus was determined as 20 mg/kg.

As to `CC(C(=O)NCc1cc(F)cc(F)c1)C(=O)N[C@@H]1C(=O)N(C)c2ccccc2-c2ccccc21` (mixture of isomers), the IC50 at Gamma-secretase [1] was 8.8 nM; at Gamma-secretase [2], 3.1 nM.

On to `CC(C(=O)NCc1ccccc1)C(=O)NC1C(=O)N(C)c2ccccc2-c2ccccc21` (centres undefined), for which the results for the IC50 on Gamma-secretase [1] and at Gamma-secretase [2] were 75 nM and 15 nM, respectively.

In the case of `CC(C(=O)NCC1CC1)C(=O)NC1C(=O)N(C)c2ccccc2-c2ccccc21` (centres undefined), the Fh came to 12% in data set [3] and 18% in data set [7]. The concentration for half-maximal inhibition (IC50) on Gamma-secretase [1] was 210 nM; on Gamma-secretase [2] it was 90 nM.

For the compound `CC(C(=O)NC1C(=O)N(C)c2ccccc2-c2ccccc21)C(=O)NC(C)(C)c1ccccc1` (centres undefined), the Fh came out at 9% in data set [3] and 14% in data set [7]. Moreover, the IC50 at Gamma-secretase [1] and on Gamma-secretase [2] was over 20000 nM each time.

For the compound `C[C@H](OC(=O)Nc1ccccc1)C(=O)NC1C(=O)N(C)c2ccccc2-c2ccccc21` (some centres undefined), the IC50 at Gamma-secretase [1] turned out to be 1500 nM; at Gamma-secretase [2], 2700 nM.

In the case of `CC(C(=O)NC(C)c1ccccc1)C(=O)NC1C(=O)N(C)c2ccccc2-c2ccccc21` (centres undefined), the results for the IC50 on Gamma-secretase [1] and at Gamma-secretase [2] were 6300 nM and 5700 nM, respectively.

`C[C@@H](C(=O)NCc1cc(F)cc(F)c1)C(=O)N[C@@H]1C(=O)N(C)c2ccccc2-c2ccccc21`: the figures for the IC50 at Gamma-secretase [1] and at Gamma-secretase [2] were 1.6 nM and 2 nM, respectively.

As to `CC(C(=O)NCCC(F)(F)F)C(=O)NC1C(=O)N(C)c2ccccc2-c2ccccc21` (centres undefined), the 50% inhibitory concentration (IC50) against Gamma-secretase [1] worked out at 24 nM; on Gamma-secretase [2], 37 nM.

Take `C[C@H](C(=O)NCc1cc(F)cc(F)c1)C(=O)N[C@@H]1C(=O)N(C)c2ccccc2-c2ccccc21`: the IC50 on Gamma-secretase [1] amounted to 7.1 nM; on Gamma-secretase [2], 8.7 nM.

In the case of `CC(C(=O)NC(CO)c1ccccc1)C(=O)NC1C(=O)N(C)c2ccccc2-c2ccccc21` (centres undefined), the values for the IC50 at Gamma-secretase [1] and at Gamma-secretase [2] were over 25000 nM and 22000 nM, respectively.

On to `CC(C(=O)NCc1cc(F)cc(F)c1)C(=O)NC1C(=O)N(C)c2ccccc2-c2ccccc21` (centres undefined), for which the Fh was determined as 9% in data set [3] and 10% in data set [7]. For the same compound, the figures for the 50% inhibitory concentration (IC50) against Gamma-secretase [1] and on Gamma-secretase [2] were 10 nM and 22 nM, respectively.

Consider `CC(C(=O)NC1CCc2ccccc21)C(=O)NC1C(=O)N(C)c2ccccc2-c2ccccc21` (centres undefined), for which the IC50 on Gamma-secretase [1] is 14000 nM; at Gamma-secretase [2], 12000 nM.

On to `CC(C(=O)NCc1cc(F)cc(F)c1)C(=O)N[C@H]1C(=O)N(C)c2ccccc2-c2ccccc21` (mixture of isomers), for which the 50% inhibitory concentration (IC50) at Gamma-secretase [1] was 580 nM; on Gamma-secretase [2], 620 nM.

For the compound `CC(C(=O)NCC(F)(F)F)C(=O)NC1C(=O)N(C)c2ccccc2-c2ccccc21` (centres undefined), the figures for the Fh in data set [3] and in [7] were 37% and 55%, respectively. Further, the IC50 was found to be 42 nM against Gamma-secretase [1] and 20 nM at Gamma-secretase [2].

For the compound `C[C@H](OC(=O)NCC(F)(F)C(F)(F)F)C(=O)N[C@@H]1C(=O)N(C)c2ccccc2-c2ccccc21`, the Fh in data set [3] was found to be 70%; in data set [7], 72%. Besides, the IC50 was found to be 1.7 nM against Gamma-secretase [1] and 8.6 nM at Gamma-secretase [2]. In [4], the bioavailability came out at 23%. In addition, the MED in the data set with Mus musculus came out at 3 mg/kg. For the same compound, the concentration ratio (Kp) in data set [5] worked out at 0.5. In data set [6], this compound returned a clearance of 32 mL/min/kg.

For `CC(C(N)=O)C(=O)NC1C(=O)N(C)c2ccccc2-c2ccccc21` (centres undefined), the IC50 was over 25000 nM on Gamma-secretase [1] and 5300 nM at Gamma-secretase [2].

`CC(OC(=O)NCC(F)(F)C(F)(F)F)C(=O)N[C@@H]1C(=O)N(C)c2ccccc2-c2ccccc21` (some centres undefined) displayed a half-maximal inhibitory concentration (IC50) against Gamma-secretase [1] of 2 nM.
